{
  "source": "ChEMBL document CHEMBL3351588",
  "about": "“Design, synthesis and biological evaluation of N-alkyl or aryl substituted isoindigo derivatives as potential dual cyclin-dependent kinase 2 (CDK2)/glycogen synthase kinase 3β (GSK-3β) phosphorylation inhibitors” (Eur J Med Chem, 2014)",
  "key": {"[1]": {"test_system": "K562", "experiment": "Induction of cell cycle arrest in human K562 cells assessed as accumulation at S phase after 24 hrs by propidium iodide staining based flow cytometry", "type": "functional"}, "[2]": {"test_system": "K562", "experiment": "Induction of apoptosis in human K562 cells assessed as viable cells level at 10 uM after 48 hrs by Annexin V-FITC/propidium iodide staining based flow cytometry (reference value: 99.21%)", "type": "functional", "method_in_brief": "(§1)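 K562 cells exposed for 24 h or 48 h to 0, 5.0, 10.0, 15.0, 20.0 or 30.0 µM; vehicle DMSO 0.5% v/v. Cells stained with FITC-Annexin V, then counterstained with PI, and analysed by FACScan flow cytometry. Quadrants: Annexin V−/PI− viable; Annexin V+/PI− early apoptotic; Annexin V+/PI+ late apoptotic/necrotic.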"}, "[3]": {"test_system": "K562", "experiment": "Induction of cell cycle arrest in human K562 cells assessed as accumulation at G0/G1 phase at 10 uM after 24 hrs by propidium iodide staining based flow cytometry (reference value: 36.14%)", "type": "functional"}, "[4]": {"test_system": "K562", "experiment": "Induction of cell cycle arrest in human K562 cells assessed as accumulation at S phase at 30 uM after 24 hrs by propidium iodide staining based flow cytometry (reference value: 44.90%)", "type": "functional"}, "[5]": {"test_system": "K562", "experiment": "Induction of apoptosis in human K562 cells assessed as necrotic cells level at 20 uM after 24 hrs by Annexin V-FITC/propidium iodide staining based flow cytometry (reference value: 0.0%)", "type": "functional", "method_in_brief": "as §1"}, "[6]": {"test_system": "K562", "experiment": "Induction of apoptosis in human K562 cells assessed as late apoptotic cells level at 15 uM after 24 hrs by Annexin V-FITC/propidium iodide staining based flow cytometry (reference value: 0.79%)", "type": "functional", "method_in_brief": "as §1"}, "[7]": {"test_system": "K562", "experiment": "Induction of cell cycle arrest in human K562 cells assessed as accumulation at G0/G1 phase at 30 uM after 24 hrs by propidium iodide staining based flow cytometry (reference value: 36.14%)", "type": "functional"}, "[8]": {"test_system": "K562", "experiment": "Induction of apoptosis in human K562 cells assessed as necrotic cells level at 10 uM after 48 hrs by Annexin V-FITC/propidium iodide staining based flow cytometry (reference value: 0.01%)", "type": "functional", "method_in_brief": "as §1"}, "[9]": {"test_system": "K562", "experiment": "Induction of apoptosis in human K562 cells assessed as late apoptotic cells level at 20 uM after 24 hrs by Annexin V-FITC/propidium iodide staining based flow cytometry (reference value: 0.79%)", "type": "functional", "method_in_brief": "as §1"}, "[10]": {"test_system": "K562", "experiment": "Induction of apoptosis in human K562 cells assessed as necrotic cells level at 15 uM after 48 hrs by Annexin V-FITC/propidium iodide staining based flow cytometry (reference value: 0.01%)", "type": "functional", "method_in_brief": "as §1"}, "[11]": {"test_system": "K562", "experiment": "Induction of apoptosis in human K562 cells after 48 hrs by Annexin V-FITC/propidium iodide staining based flow cytometry", "type": "functional, cell-based", "method_in_brief": "as §1"}, "[12]": {"test_system": "K562", "experiment": "Induction of apoptosis in human K562 cells assessed as late apoptotic cells level at 15 uM after 48 hrs by Annexin V-FITC/propidium iodide staining based flow cytometry (reference value: 0.54%)", "type": "functional", "method_in_brief": "as §1"}, "[13]": {"test_system": "K562", "experiment": "Induction of apoptosis in human K562 cells assessed as viable cells level at 30 uM after 24 hrs by Annexin V-FITC/propidium iodide staining based flow cytometry (reference value: 97.64%)", "type": "functional", "method_in_brief": "as §1"}, "[14]": {"test_system": "K562", "experiment": "Induction of apoptosis in human K562 cells assessed as early apoptotic cells level at 15 uM after 48 hrs by Annexin V-FITC/propidium iodide staining based flow cytometry (reference value: 0.24%)", "type": "functional", "method_in_brief": "as §1"}, "[15]": {"test_system": "HeLa", "experiment": "Cytotoxicity against human HeLa cells after 48 hrs by SRB assay", "type": "functional, cell-based", "method_in_brief": "(§2)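 Cells seeded at 5 × 10³ per well and allowed to attach for 12 h, then exposed to a range of drug concentrations in their own medium for 48 h. Fixed with ice-cold TCA for 1 h at 4 °C, washed, then stained with 0.4% SRB for 30 min at room temperature. IC50 is the mean of three independent experiments.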"}, "[16]": {"test_system": "K562", "experiment": "Reduction in c-myc protein expression in human K562 cells at 5 to 30 uM after 24 hrs by Western blotting method", "type": "functional, cell-based"}, "[17]": {"test_system": "MGC-803", "experiment": "Cytotoxicity against human MGC803 cells after 48 hrs by SRB assay", "type": "functional, cell-based", "conditions": "MGC-803, 48 h", "method_in_brief": "as §2"}, "[18]": {"test_system": "A549", "experiment": "Cytotoxicity against human A549 cells after 48 hrs by SRB assay", "type": "functional, cell-based", "conditions": "A549, 48 h", "method_in_brief": "as §2"}, "[19]": {"test_system": "K562", "experiment": "Induction of apoptosis in human K562 cells assessed as viable cells level at 10 uM after 24 hrs by Annexin V-FITC/propidium iodide staining based flow cytometry (reference value: 97.64%)", "type": "functional", "method_in_brief": "as §1"}, "[20]": {"test_system": "K562", "experiment": "Induction of necrosis in human K562 cells after 24 hrs by Annexin V-FITC/propidium iodide staining based flow cytometry", "type": "functional, cell-based", "method_in_brief": "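Cells exposed to 0, 5.0, 10.0, 15.0, 20.0 or 30.0 μM for 24 h, or 0.5% DMSO. Stained with FITC–Annexin V and PI counterstain, then read by flow cytometry. Annexin V+/PI− scored as early apoptotic; Annexin V+/PI+ scored as late apoptotic/necrotic.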"}, "[21]": {"test_system": "K562", "experiment": "Induction of apoptosis in human K562 cells assessed as necrotic cells level at 20 uM after 48 hrs by Annexin V-FITC/propidium iodide staining based flow cytometry (reference value: 0.01%)", "type": "functional", "method_in_brief": "as §1"}, "[22]": {"test_system": "K562", "experiment": "Induction of cell cycle arrest in human K562 cells assessed as accumulation at S phase at 5 uM after 24 hrs by propidium iodide staining based flow cytometry (reference value: 44.90%)", "type": "functional"}, "[23]": {"test_system": "K562", "experiment": "Induction of apoptosis in human K562 cells assessed as early apoptotic cells level at 30 uM after 24 hrs by Annexin V-FITC/propidium iodide staining based flow cytometry (reference value: […])", "type": "functional"}, "[24]": {"test_system": "K562", "experiment": "Increase in GSK3beta protein expression in human K562 cells at 5 to 30 uM after 24 hrs by Western blotting method", "type": "functional, cell-based", "method_in_brief": "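K562 cells treated for 24 h; negative control DMSO 0.5% v/v, meisoindigo positive control. Lysates separated on 10% SDS-PAGE and transferred to nitrocellulose. Blocked with 5% milk in PBS-0.1% Tween-20, then probed for GSK-3β and p-GSK-3β (Ser9) for 2 h at room temperature, with β-actin as loading control. Detected with IRDye secondaries by infrared imaging and quantified by band gray value; p<0.05 versus DMSO.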"}, "[25]": {"test_system": "K562", "experiment": "Induction of apoptosis in human K562 cells assessed as early apoptotic cells level at 30 uM after 48 hrs by Annexin V-FITC/propidium iodide staining based flow cytometry (reference value: 0.24%)", "type": "functional", "method_in_brief": "as §1"}, "[26]": {"test_system": "K562", "experiment": "Induction of cell morphological changes in human K562 cells assessed as nuclei compaction at 5 to 30 uM after 24 hrs by Hoechst 33342/propidium iodide staining based inverted fluorescence microscopy", "type": "functional", "method_in_brief": "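Cells treated for 24 h with 5.0–30.0 μM or with 0.5% DMSO, then collected and washed with PBS. Stained with Hoechst 33342 (5.0 μg/mL, 10 min, 37 °C), then with PI (10.0 μg/mL, 10 min, room temperature, dark). Nuclei scored by fluorescence microscopy as condensed/bright, fragmented, or PI-positive.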"}, "[27]": {"test_system": "K562", "experiment": "Induction of cell cycle arrest in human K562 cells assessed as accumulation at G2/M phase at 10 uM after 24 hrs by propidium iodide staining based flow cytometry (reference value: 18.96%)", "type": "functional"}, "[28]": {"test_system": "K562", "experiment": "Induction of apoptosis in human K562 cells assessed as viable cells level at 30 uM after 48 hrs by Annexin V-FITC/propidium iodide staining based flow cytometry (reference value: 99.21%)", "type": "functional", "method_in_brief": "as §1"}},
  "note": "Activity calls are given as the source filed them. No cut-off for these calls is given here.",
  "data": [
    {"smiles": "COc1ccc(N2C(=O)/C(=C3/C(=O)Nc4ccccc43)c3ccccc32)cc1", "values": [
      {"measurement": "Activity", "setting": "[1]", "value": "Dose-dependent effect"},
      {"measurement": "Activity", "setting": "[2]", "value": 96.91, "unit": "%"},
      {"measurement": "Activity", "setting": "[3]", "value": 34.81, "unit": "%"},
      {"measurement": "Activity", "setting": "[4]", "value": 62.77, "unit": "%"},
      {"measurement": "Activity", "setting": "[5]", "value": 0.01, "unit": "%"},
      {"measurement": "Activity", "setting": "[6]", "value": 4.48, "unit": "%"},
      {"measurement": "Activity", "setting": "[7]", "value": 25.43, "unit": "%"},
      {"measurement": "Activity", "setting": "[8]", "value": 0.02, "unit": "%"},
      {"measurement": "Activity", "setting": "[9]", "value": 12.65, "unit": "%"},
      {"measurement": "Activity", "setting": "[10]", "value": 0.02, "unit": "%"},
      {"measurement": "Activity", "setting": "[11]", "value": "Dose-dependent effect"},
      {"measurement": "Activity", "setting": "[12]", "value": 2.2, "unit": "%"},
      {"measurement": "Activity", "setting": "[13]", "value": 56.98, "unit": "%"},
      {"measurement": "Activity", "setting": "[14]", "value": 2.1, "unit": "%"},
      {"measurement": "IC50", "setting": "[15]", "value": 166, "unit": "µM"},
      {"measurement": "inhibition", "setting": "[16]", "value": "Dose-dependent effect"},
      {"measurement": "IC50", "setting": "[17]", "value": 122, "unit": "µM"},
      {"measurement": "IC50", "setting": "[18]", "value": 31.9, "unit": "µM"},
      {"measurement": "Activity", "setting": "[19]", "value": 93.14, "unit": "%"},
      {"measurement": "Activity", "setting": "[20]", "value": "Dose-dependent effect"},
      {"measurement": "Activity", "setting": "[21]", "value": 0.51, "unit": "%"},
      {"measurement": "Activity", "setting": "[22]", "value": 46.03, "unit": "%"},
      {"measurement": "Activity", "setting": "[23]", "value": 23, "unit": "%"},
      {"measurement": "Activity", "setting": "[24]", "value": "Dose-dependent effect"},
      {"measurement": "Activity", "setting": "[25]", "value": 19.3, "unit": "%"},
      {"measurement": "Activity", "setting": "[26]", "value": "Active"},
      {"measurement": "Activity", "setting": "[27]", "value": 14.31, "unit": "%"},
      {"measurement": "Activity", "setting": "[28]", "value": 62.69, "unit": "%"}
    ]}
  ]
}
